# Data: ChEMBL document CHEMBL4715831, “Design and synthesis of 2-((1H-indol-3-yl)thio)-N-phenyl-acetamides as novel dual inhibitors of respiratory syncytial virus and influenza virus A” (Eur J Med Chem, 2020)
# Assays:
# [1] = test system: Respiratory syncytial virus; experiment: Antiviral activity against GFP-fused wild-type RSV subgroup A Long infected in human HEp-2 cells measured 24 to 72 hrs post infection by fluorescence assay; type: functional, cell-based
# Method in brief: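 HEp-2 cells plated, then after 24 h infected with RSV-mGFP using 3-fold serially diluted inocula starting from 3 × 10^4 pfu/well. Compounds came from a 100 mM DMSO stock, diluted as indicated. RFU read at 479/517 nm at 24, 48 and 72 h post-infection, with non-infected cells as background. Mean ± SD of at least three experiments.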
# [2] = Cytotoxicity against human HEp-2 cells assessed as reduction in cell viability measured after 48 hrs by MTS assay; type: cell-based
# Method in brief: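 HEp-2 cells plated; after 24 h, compound added and cells incubated 48 h. MTS (2 mg/ml) then added for 3 h at 37 °C in 5% CO2 and absorbance read at 490 nm. Untreated control set as 100%.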
# [3] = Safety index, ratio of CC50 for human HEp-2 cells to EC50 for GFP-fused wild-type RSV subgroup A long infected in human HEp-2 cells; type: toxicity, cell-based; conditions: read-out: Ratio CC50/EC50
# [4] = test system: Respiratory syncytial virus; experiment: Antiviral activity against GFP-fused wild-type RSV subgroup A Long infected in human HEp-2 cells assessed as relative fluorescence intensity at 20 uM pretreated for 1 hr followed by viral infection measured 24 to 72 hrs post infection by fluorescence assay; type: functional, Respiratory syncytial virus type A; conditions: time 24-73 hrs
# Method in brief: (§1)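 HEp-2 cells exposed to compound at 20 μM 1 h before RSV-mGFP infection (−1 h). GFP fluorescence read at 479/517 nm at 24, 48 and 72 h post-infection. Signal normalized to the DMSO control, set as 1; ribavirin was the positive control. Mean ± SD, three independent experiments.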
# [5] = test system: Respiratory syncytial virus; experiment: Antiviral activity against GFP-fused wild-type RSV subgroup A Long infected in human HEp-2 cells assessed as relative fluorescence intensity at 20 uM measured 24 to 72 hrs post infection by fluorescence assay; type: functional, Respiratory syncytial virus type A
# Method in brief: (§2)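 RSV-mGFP infection of HEp-2 cells with compound at 20 μM added at the time of infection (0 h). Fluorescence read at excitation 479 nm and emission 517 nm at 24, 48 and 72 h post-infection. Values normalized to the DMSO control, set as 1; ribavirin was the positive control. Mean ± SD of three independent experiments.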
# [6] = test system: Respiratory syncytial virus; experiment: Antiviral activity against GFP-fused wild-type RSV subgroup A Long infected in human HEp-2 cells assessed as reduction in viral infection at 20 uM pretreated for 1 hr followed by viral infection measured 24 to 72 hrs post infection by fluorescence assay relative to control; type: functional, Respiratory syncytial virus type A; parameters: scale not given: the % may be the effect or the level left; conditions: time 24-73 hrs; method in brief: as §1
# [7] = test system: Respiratory syncytial virus; experiment: Antiviral activity against GFP-fused wild-type RSV subgroup A Long infected in human HEp-2 cells assessed as reduction in viral infection at 20 uM measured 24 to 72 hrs post infection by fluorescence assay relative to control; type: functional, Respiratory syncytial virus type A; parameters: scale not given: the % may be the effect or the level left; conditions: time 24-72 hrs; method in brief: as §2
# Influenza A virus [8] = experiment: Antiviral activity against Influenza A virus A/WSN/33(H1N1) infected in human HEK293T cells measured after 24 hrs by Gaussia luciferase reporter gene method; type: functional, organism-based; conditions: A/WSN/1933(H1N1); for EC50: HEK-293T
# Method in brief: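 HEK293T cells carrying a Gaussia luciferase reporter that is activated by IAV, infected with A/WSN/33 (H1N1) for 1 h at room temperature, then cultured 24 h at 37 °C with serially diluted compound. Supernatant Gluc read with coelenterazine-h (16.7 μM in PBS) as 0.5-s photon counts. Normalized to control set as 100%; ribavirin positive control; three experiments.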
# [9] = Cytotoxicity against HEK293T cells assessed as reduction in cell viability measured after 48 hrs by CCK8 assay; type: cell-based, HEK-293T; conditions: human
# Method in brief: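 293T cells treated for 48 h with six compound concentrations from 12.5 to 200 μM, with DMSO-only cells as control. CCK-8 then added for 1 h at 37 °C and OD read at 450 nm. Mean ± SD of three experiments.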
# [10] = Safety index, ratio of CC50 for HEK293T cells to EC50 for antiviral activity against Influenza A virus A/WSN/33(H1N1) infected in human HEK293T cells; type: toxicity, cell-based; conditions: read-out: Ratio CC50/EC50
# Influenza A virus [11] = experiment: Antiviral activity against Influenza A virus A/WSN/33(H1N1) infected in human HEK293T cells assessed as inhibition of viral replication at 10 uM measured after 24 hrs by Gaussia luciferase reporter gene method relative to control; type: functional; conditions: A/WSN/1933(H1N1), HEK-293T
# [12] = test system: Respiratory syncytial virus; experiment: Antiviral activity against GFP-fused wild-type RSV subgroup A Long infected in human HEp-2 cells at 50 uM measured 24 to 72 hrs post infection by fluorescence assay relative to control; type: functional; conditions: time 24-72 hrs
# [13] = Cytotoxicity against human HEp-2 cells assessed as cell viability at 50 uM measured after 48 hrs by MTS assay relative to control; type: cell-based; conditions: read-out: Activity
# Influenza A virus [14] = experiment: Antiviral activity against Influenza A virus A/WSN/33(H1N1) infected in MDCK cells measured after 24 hrs by Gaussia luciferase reporter gene method; type: functional, organism-based; conditions: A/WSN/1933(H1N1)
# Method in brief: (§3)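 MDCK cells infected with IAV A/WSN/33 (H1N1) or H3N2 for 1 h at room temperature, then cultured in fresh DMEM with serially diluted compound for 24 h at 37 °C. Gluc activity in the medium read with coelenterazine-h (16.7 μM in PBS). Normalized to control set as 100%; ribavirin positive control; mean ± SD of three experiments.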
# [15] = Antiviral activity against H3N2 infected in MDCK cells measured after 24 hrs by Gaussia luciferase reporter gene method; type: functional, cell-based, H3N2 subtype; conditions: Influenza A virus; method in brief: as §3
# Influenza A virus [16] = experiment: Antiviral activity against Influenza A virus A/WSN/33(H1N1) infected in HEK293T cells assessed as inhibition of viral replication at 20 uM pretreated for 2 hrs followed by viral infection and measured after 24 hrs by Gaussia luciferase reporter gene method relative to control; type: functional; conditions: A/WSN/1933(H1N1), HEK-293T, time 26 hrs
# Method in brief: (§4)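 Time-of-addition assay: compound at 20 μM added before infection or at infection (0 h) in HEK293T-Gluc cells infected with A/WSN/33 (H1N1). Supernatant Gaussia luciferase measured after 24 h with coelenterazine-h. Values normalized to the DMSO control, set as 100%; ribavirin positive control. Mean ± SD, three independent experiments.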
# Influenza A virus [17] = experiment: Antiviral activity against Influenza A virus A/WSN/33(H1N1) infected in HEK293T cells assessed as inhibition of viral replication at 20 uM measured after 24 hrs by Gaussia luciferase reporter gene method relative to control; type: functional; conditions: A/WSN/1933(H1N1), HEK-293T; method in brief: as §4
# Influenza A virus [18] = experiment: Antiviral activity against Influenza A virus A/WSN/33(H1N1) infected in HEK293T cells assessed as relative fluorescence intensity at 20 uM pretreated for 2 hrs followed by viral infection and measured after 24 hrs by Gaussia luciferase reporter gene method; type: functional, A/WSN/1933(H1N1); conditions: time 26 hrs; method in brief: as §4
# Influenza A virus [19] = experiment: Antiviral activity against Influenza A virus A/WSN/33(H1N1) infected in HEK293T cells assessed as relative fluorescence intensity at 20 uM measured after 24 hrs by Gaussia luciferase reporter gene method; type: functional, A/WSN/1933(H1N1); method in brief: as §4
# Influenza A virus [20] = experiment: Antiviral activity against Influenza A virus A/WSN/33(H1N1) infected in HEK293T cells co-transfected with NP/PA/PB1/PB2 complex assessed as inhibition of viral replication after 24 hrs by mini-genome replicon system based luciferase assay; type: functional, organism-based; conditions: A/WSN/1933(H1N1); for EC50: HEK-293T
# Method in brief: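 Minigenome assay: vRNA transcription read as luciferase activity 24 h after transfection. Normalized to control set as 100%. Mean ± SD of three independent experiments.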
Structure (SMILES),Activity [1],EC50 [1] [µM],CC50 at 48 h [2] [µM],selectivity ratio [3],Activity (Influenza A virus [8]),EC50 (Influenza A virus [8]) [µM],CC50 at 48 h [9] [µM],selectivity ratio [10],inhibition at 10 µM (Influenza A virus [11]) [%],inhibition at 50 µM [12] [%],"viability at 48 h, 50 µM [13] [%]",EC50 (Influenza A virus [14]) [µM],EC50 [15] [µM],inhibition at 20 µM (Influenza A virus [16]) [%],inhibition at 20 µM (Influenza A virus [17]) [%],RFU (Influenza A virus [18]),RFU (Influenza A virus [19]),inhibition (Influenza A virus [20]),EC50 (Influenza A virus [20]) [µM],further results
CCOc1ccccc1NC(=O)CSc1c[nH]c2ccc(OC)cc12,Dose-dependent effect,4.82,1830,379,Dose-dependent effect,1.27,> 100,> 79.4,> 85,,,,,,,,,,,RFU [4]: 0.06; RFU [5]: 0.11; Activity [6]: 99.4%; Activity [7]: 99.89%
O=C(CSc1c[nH]c2ccccc12)Nc1ccc(Cl)c(Cl)c1,,32.7,37.5,1.15,,,,,,77.1,81.8,,,,,,,,,
CCOc1ccccc1NC(=O)CSc1c[nH]c2cc(Cl)ccc12,Dose-dependent effect,5.58,29.9,5.36,Dose-dependent effect,1.53,> 100,> 65.4,> 85,,,2.42,1.58,99.7,99.7,0.14,0.22,Dose-dependent effect,1.98,
CCOc1ccccc1NC(=O)CSc1c[nH]c2c(Br)c(OC)ccc12,Dose-dependent effect,2.92,9.65,3.3,Dose-dependent effect,1.9,> 100,> 52.6,> 85,,,3.25,1.5,99.7,99.7,0.14,0.28,Dose-dependent effect,3.89,
CCOc1ccccc1NC(=O)CSc1c[nH]c2ccccc12,,11.8,20.7,1.76,,,,,,83.2,65.2,,,,,,,,,
